Laboratory results as given in ChEMBL document CHEMBL4765393, “Discovery of novel small molecule inhibitors of S100P with in vitro anti-metastatic effects on pancreatic cancer cells” (Eur J Med Chem, 2020).
Activity calls are given as the source filed them. The rule behind the calls is not given here.

Assays:
BXPC-3 [1] = assay: Cytotoxicity against S100P expressing human BXPC-3 cells assessed as reduction in cell viability at 10 uM measured after 24 hrs by MTS assay; assay type: functional, cell-based
Procedure, shortened: (§1)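 1 × 10^5 BxPC-3 (RPMI-1640) or Panc-1 (DMEM high glucose) cells, in medium with 10% FBS, were allowed to adhere for 24 h, then given 10 μM compound. MTS absorbance was read at 492 nm every 24 h. Background was subtracted and values normalized to untreated cells. n = 3 separate experiments.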

PANC-1 [2] = assay: Cytotoxicity against human PANC-1 cells assessed as reduction in cell viability at 10 uM measured after 24 hrs by MTS assay; assay type: functional, cell-based; procedure, shortened: as §1
BXPC-3 [3] = assay: Cytotoxicity against S100P expressing human BXPC-3 cells assessed as LDH release at 10 uM measured after 24 hrs by LDH assay; assay type: functional, cell-based
Procedure, shortened: (§2)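 1 × 10^5 BxPC-3 (RPMI-1640) or Panc-1 (DMEM high glucose) cells were allowed to adhere for 24 h, then given 10 μM compound. Membrane integrity was measured by LDH release (CytoTox-ONE) every 24 h for up to 3 days, with background OD subtracted.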

PANC-1 [4] = assay: Cytotoxicity against human PANC-1 cells assessed as LDH release at 10 uM measured after 24 hrs by LDH assay; assay type: functional, cell-based; procedure, shortened: as §2
BXPC-3 [5] = assay: Antiinvasive activity in S100P expressing human BXPC-3 cells assessed as inhibition of cell invasion at 10 uM incubated for 48 hrs by transwell invasion assay; assay type: functional, cell-based
Procedure, shortened: (§3)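 Matrigel-coated Transwell (PET membrane, 8 μm pores). BxPC-3 (RPMI-1640) or Panc-1 (DMEM) cells were seeded at 2 × 10^5 cells/mL in serum-free medium in the upper chamber, with 10% FBS below as chemoattractant. Cells were given 10 μM compound (0.1% DMSO final) for 48 h at 37 °C, 5% CO2. Invaded cells were Diff-Quik stained and counted in five ×100 fields. Three independent experiments.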

PANC-1 [6] = assay: Antiinvasive activity in human PANC-1 cells assessed as inhibition of cell invasion at 10 uM incubated for 48 hrs by transwell invasion assay; assay type: functional, cell-based; procedure, shortened: as §3
PANC-1 [7] = assay: Antiinvasive activity in human PANC-1 cells assessed as inhibition of cell invasion at 100 to 200 uM incubated for 48 hrs by transwell invasion assay; details: dose 100-200 µM
BXPC-3 [8] = assay: Antiinvasive activity in S100P expressing human BXPC-3 cells assessed as inhibition of cell invasion at 100 to 200 uM incubated for 48 hrs by transwell invasion assay; details: dose 100-200 µM
Homo sapiens = species: Homo sapiens; assay: Inhibition of human recombinant S100P/RAGE interaction incubated for 1 hr and measured by ELISA based binding assay
Procedure, shortened: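 His-tagged human S100P, expressed in E. coli BL21 and Ni-NTA purified, was coated at 2 μM in PBS pH 7.4 with 1 mM CaCl2, 10 μM ZnCl2 and 0.5 mM MgCl2 overnight at 37 °C, then blocked with 1% BSA for 2 h. Wells got increasing compound concentrations in triplicate, then human RAGE-Fc for 1 h at 37 °C, anti-human HRP for 1 h, and TMB for 20 min. Read at 450 nm, normalized to S100P+RAGE-Fc; IC50 estimated.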

[9] = Aqueous solubility of the compound in 1% DMSO; assay type: physicochemical; details: buffer
[10] = Aqueous solubility of the compound in 0.1% DMSO; assay type: physicochemical; details: buffer

| SMILES | Activity (BXPC-3 [1]) | Activity (PANC-1 [2]) | Activity (BXPC-3 [3]) | Activity (PANC-1 [4]) | Activity (BXPC-3 [5]) | Activity (PANC-1 [6]) | Activity (PANC-1 [7]) | Activity (BXPC-3 [8]) | INH (Homo sapiens) [nM] | solubility [9] | solubility [10] |
| --- | --- | --- | --- | --- | --- | --- | --- | --- | --- | --- | --- |
| O=C(Cc1cc(O)n[nH]1)N/N=C/c1c(Cl)cccc1Cl | inactive | inactive | inactive | inactive | Active | inactive | – | – | – | – | – |
| O=C(O)c1cc(=O)c2c(OCC(O)COc3cccc4oc(C(=O)O)cc(=O)c34)cccc2o1 | inactive | inactive | inactive | inactive | inactive | inactive | Active | Active | – | – | – |
| COc1ccc(/C=C2/C(=O)NC(=O)N(c3ccc(Cl)c(Cl)c3)C2=O)cc1C(=O)O | inactive | inactive | inactive | inactive | Active | inactive | – | – | – | – | – |
| O=C1C2C3c4ccccc4C(c4ccccc43)C2C(=O)N1c1cccc(F)c1 (centres undefined) | inactive | inactive | inactive | inactive | Active | inactive | – | – | 10 | Soluble | Soluble |
| N#CCCn1cc(C(=O)Nc2ccc(C(=O)O)cc2)c(-c2ccccc2)n1 | inactive | inactive | inactive | inactive | Active | inactive | – | – | – | – | – |
| O=C1C2C3c4ccccc4C(c4ccccc43)C2C(=O)N1c1ccccc1 (centres undefined) | inactive | inactive | inactive | inactive | Active | inactive | – | – | 10 | Soluble | Soluble |
| Cc1ccc(-c2ccc(=O)n(CC(=O)Nc3ccc(-n4cnnn4)cc3)n2)cc1 | inactive | inactive | inactive | inactive | Active | inactive | – | – | – | – | – |
| O=C1C2C3c4ccccc4C(c4ccccc43)C2C(=O)N1c1ccc(F)cc1 (centres undefined) | inactive | inactive | inactive | inactive | Active | inactive | – | – | 10 | Soluble | Soluble |
| O=C(O)c1cccc(N2C(=O)C3C4c5ccccc5C([N+](=O)[O-])(c5ccccc54)C3C2=O)c1 (centres undefined) | inactive | inactive | inactive | inactive | Active | inactive | – | – | 10 | – | – |
| O=C1C2C3c4ccccc4C([N+](=O)[O-])(c4ccccc43)C2C(=O)N1c1cccc(F)c1 (centres undefined) | inactive | inactive | inactive | inactive | Active | inactive | – | – | 100 | Soluble | Soluble |
| O=C(O)c1ccc(N2C(=O)C3C4c5ccccc5C([N+](=O)[O-])(c5ccccc54)C3C2=O)cc1 (centres undefined) | inactive | inactive | inactive | inactive | Active | inactive | – | – | < 10 | Soluble | Soluble |
